Experimental data from ChEMBL document CHEMBL3102739, “Synthesis and antiproliferative activity of conformationally restricted 1,2,3-triazole analogues of combretastatins in the sea urchin embryo model and against human cancer cell lines” (Bioorg Med Chem, 2014).

Columns and labels:
Paracentrotus lividus [1] = test: Antimitotic activity against sea urchin embryo free-swimming blastula model assessed as embryo spinning compound treated at 8 to 10 hrs post-fertilization measured after 0.25 to 20 hrs; assay type: functional, Blastula stage
Paracentrotus lividus [2] = test: Antimitotic activity against sea urchin embryo model assessed as cleavage alteration of fertilized egg compound treated at 8 to 20 mins post-fertilization and 45 to 55 mins prior to first mitotic cycle completion measured 2.5 to 5.5 hrs post-fertilization; assay type: functional
Summary of the method: (§1)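 Fertilized eggs are exposed 8–20 min after fertilization to 2-fold decreasing concentrations. Stocks are 10 mM in DMSO, then diluted 10-fold in 95% EtOH; final DMSO is at most 0.05% and EtOH at most 1%. Embryos are kept as a monolayer, up to 2000 embryos/mL, in filtered seawater at room temperature. The value is the threshold concentration giving cleavage alteration, embryo death before hatching or full mitotic arrest. Duplicates were run.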

[3] = Growth inhibition of human NCI60 cells at 10 uM after 48 hrs by SRB assay; assay type: functional; settings: NCI60, 48 h, values are per cent of control
Paracentrotus lividus [4] = test: Antimitotic activity against sea urchin embryo model assessed as cleavage arrest of fertilized egg compound treated at 8 to 20 mins post-fertilization and 45 to 55 mins prior to first mitotic cycle completion measured 2.5 to 5.5 hrs post-fertilization; assay type: functional; summary of the method: as §1

| SMILES | EC (Paracentrotus lividus [1]) [µM] | EC (Paracentrotus lividus [2]) [µM] | growth, % of control at 10 µM [3] [%] | EC (Paracentrotus lividus [4]) [µM] |
| --- | --- | --- | --- | --- |
| COc1ccc(-c2c(C#N)nnn2-c2ccc(OC)cc2)cc1 | >4 | 4 | 96.7 | >4 |
| COc1cccc(-c2c(C#N)nnn2-c2cccc(Cl)c2)c1 | >4 | >4 | 92 | >4 |
| COc1ccc(-n2nnc(C(=O)O)c2-c2cc(OC)c(OC)c(OC)c2)cc1 | >4 | >4 | 104 | >4 |
| COC(=O)c1nnn(-c2cc(OC)c(OC)c(OC)c2)c1-c1ccc(OC)cc1 | >4 | >4 | – | >4 |
| Nc1nnn(-c2cccc(Cl)c2)c1-c1ccccc1 | >4 | >4 | – | >4 |
| COc1ccc(-c2c(C(=O)O)nnn2-c2cc(OC)c(OC)c(OC)c2)cc1 | >4 | >4 | 99.4 | >4 |
